Data from ChEMBL document CHEMBL3124823, “1,2,3-Triazole-containing derivatives of rupestonic acid: click-chemical synthesis and antiviral activities against influenza viruses” (Eur J Med Chem, 2014).
In brackets after ≈: the same amount, converted by molar mass.

Tested on: Influenza A virus
Experiment: Antiviral activity against oseltamivir-resistant Influenza A virus (A/Tianjinjinnan/15/2009/H1N1) infected in MDCK cells assessed as inhibition of virus-induced cytopathicity after 40 hrs
Assay type: functional, organism-based
Settings: A/Tianjin-Jinnan/15/2009(H1N1)
How it was run: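 CPE reduction in MDCK cells: cells grown 24 h at 37 °C, 5% CO2, then infected and held 2 h at 37 °C before the inoculum was removed. Threefold serial drug dilutions (8 levels from 20 mg/mL DMSO stocks) were added and incubated 40 h at 37 °C. CPE inhibition was scored against cell and virus controls to give IC50. Ribavirin and oseltamivir were the controls.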

Row | SMILES | IC50
1 | C=C(C(=O)OCc1cn(Cc2cccc(F)c2)nn1)[C@@H]1CC[C@H](C)[C@@H]2CC(=O)C(C)=C2C1 | > 22.2 µg/mL
2 | C=C(C(=O)NCc1cn(Cc2cccc(F)c2)nn1)[C@@H]1CC[C@H](C)[C@@H]2CC(=O)C(C)=C2C1 | > 22.2 µg/mL
3 | C=C(C(=O)OCc1cn(Cc2ccccc2Cl)nn1)[C@@H]1CC[C@H](C)[C@@H]2CC(=O)C(C)=C2C1 | 59.2 µg/mL (≈ 130 µM)
4 | C=C(C(=O)OCc1cn(Cc2cccc(C)c2)nn1)[C@@H]1CC[C@H](C)[C@@H]2CC(=O)C(C)=C2C1 | 19.7 µg/mL (≈ 45.5 µM)
5 | C=C(C(=O)NCc1cn(Cc2cccc(Cl)c2)nn1)[C@@H]1CC[C@H](C)[C@@H]2CC(=O)C(C)=C2C1 | > 7.41 µg/mL
6 | CCOC(=O)C1=C[C@@H](OC(CC)CC)[C@H](NC(C)=O)[C@@H](N)C1 [OSELTAMIVIR] | > 500 µg/mL
7 | C=C(C(=O)OCc1cn(C2C=CCCC2)nn1)[C@@H]1CC[C@H](C)[C@@H]2CC(=O)C(C)=C2C1 (some centres not stated) | > 7.41 µg/mL
8 | NC(=O)c1ncn([C@@H]2O[C@H](CO)[C@@H](O)[C@H]2O)n1 [RIBAVIRIN] | 6.5 µg/mL (≈ 26.6 µM)
9 | C=C(C(=O)OCc1cn(Cc2ccccc2)nn1)[C@@H]1CC[C@H](C)[C@@H]2CC(=O)C(C)=C2C1 | > 7.41 µg/mL
10 | C=C(C(=O)NCc1cn(Cc2ccccc2C)nn1)[C@@H]1CC[C@H](C)[C@@H]2CC(=O)C(C)=C2C1 | > 22.2 µg/mL
11 | C=C(C(=O)NCc1cn(C2C=CCCC2)nn1)[C@@H]1CC[C@H](C)[C@@H]2CC(=O)C(C)=C2C1 (some centres not stated) | 19.7 µg/mL (≈ 48.3 µM)
12 | C=C(C(=O)NCc1cn(C2CCCCC2)nn1)[C@@H]1CC[C@H](C)[C@@H]2CC(=O)C(C)=C2C1 | 22.2 µg/mL (≈ 54.1 µM)
13 | C=C(C(=O)OCc1cn(Cc2ccccc2F)nn1)[C@@H]1CC[C@H](C)[C@@H]2CC(=O)C(C)=C2C1 | > 22.2 µg/mL
14 | C=C(C(=O)OCc1cn(Cc2cccc(Cl)c2)nn1)[C@@H]1CC[C@H](C)[C@@H]2CC(=O)C(C)=C2C1 | > 66.7 µg/mL
15 | C=C(C(=O)OCc1cn(Cc2ccc(Cl)c(Cl)c2)nn1)[C@@H]1CC[C@H](C)[C@@H]2CC(=O)C(C)=C2C1 | > 7.41 µg/mL
16 | C=C(C(=O)NCc1cn(Cc2ccccc2)nn1)[C@@H]1CC[C@H](C)[C@@H]2CC(=O)C(C)=C2C1 | > 22.2 µg/mL

Row | SMILES | IC50
17 | C=C(C(=O)OCc1cn(C2CCCCC2)nn1)[C@@H]1CC[C@H](C)[C@@H]2CC(=O)C(C)=C2C1 | 59.2 µg/mL (≈ 144 µM)
18 | C=C(C(=O)NCc1cn(Cc2ccc(Cl)c(Cl)c2)nn1)[C@@H]1CC[C@H](C)[C@@H]2CC(=O)C(C)=C2C1 | 22.2 µg/mL (≈ 45.6 µM)
19 | C=C(C(=O)NCc1cn(Cc2cccc(C)c2)nn1)[C@@H]1CC[C@H](C)[C@@H]2CC(=O)C(C)=C2C1 | > 22.2 µg/mL
20 | C=C(C(=O)NCc1cn(Cc2ccc(Cl)cc2)nn1)[C@@H]1CC[C@H](C)[C@@H]2CC(=O)C(C)=C2C1 | > 2.47 µg/mL
21 | C=C(C(=O)OCc1cn(Cc2ccc(OC)cc2)nn1)[C@@H]1CC[C@H](C)[C@@H]2CC(=O)C(C)=C2C1 | 22.2 µg/mL (≈ 49.4 µM)
22 | C=C(C(=O)NCc1cn(Cc2ccccc2Cl)nn1)[C@@H]1CC[C@H](C)[C@@H]2CC(=O)C(C)=C2C1 | > 7.41 µg/mL
23 | C=C(C(=O)OCc1cn(Cc2ccccc2C)nn1)[C@@H]1CC[C@H](C)[C@@H]2CC(=O)C(C)=C2C1 | > 22.2 µg/mL
24 | C=C(C(=O)OCc1cn(Cc2ccc(Cl)cc2)nn1)[C@@H]1CC[C@H](C)[C@@H]2CC(=O)C(C)=C2C1 | > 22.2 µg/mL
25 | C=C(C(=O)NCc1cn(Cc2ccccc2F)nn1)[C@@H]1CC[C@H](C)[C@@H]2CC(=O)C(C)=C2C1 | > 66.7 µg/mL
26 | C=C(C(=O)OCc1cn(Cc2cccc(OC)c2)nn1)[C@@H]1CC[C@H](C)[C@@H]2CC(=O)C(C)=C2C1 | > 22.2 µg/mL
27 | C=C(C(=O)NCc1cn(Cc2cccc(OC)c2)nn1)[C@@H]1CC[C@H](C)[C@@H]2CC(=O)C(C)=C2C1 | > 22.2 µg/mL
28 | C=C(C(=O)NCc1cn(Cc2ccc(F)cc2)nn1)[C@@H]1CC[C@H](C)[C@@H]2CC(=O)C(C)=C2C1 | > 66.7 µg/mL
29 | C=C(C(=O)NCc1cn(Cc2ccc(OC)cc2)nn1)[C@@H]1CC[C@H](C)[C@@H]2CC(=O)C(C)=C2C1 | > 22.2 µg/mL
30 | C=C(C(=O)OCc1cn(Cc2ccc(F)cc2)nn1)[C@@H]1CC[C@H](C)[C@@H]2CC(=O)C(C)=C2C1 | > 22.2 µg/mL
31 | C=C(C(=O)OCc1cn(Cc2ccc(C)cc2)nn1)[C@@H]1CC[C@H](C)[C@@H]2CC(=O)C(C)=C2C1 | > 22.2 µg/mL
32 | C=C(C(=O)NCc1cn(Cc2ccc(C)cc2)nn1)[C@@H]1CC[C@H](C)[C@@H]2CC(=O)C(C)=C2C1 | > 22.2 µg/mL
